Source: PubChem
Lmaj promast – Leishmania major promastigote growth inhibition. Leishmania major promastigotes, resazurin fluorescence viability. inhibition, % at 10 µM. 200,000 tested, 9% active; in the data active = inhibition above about 50%;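 note: promastigotes grown with compound for 44 hours at 28 °C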
TNAP act hiacc – activators of human TNAP at high phosphate acceptor concentration. purified TNAP, CDP-star luminescence, 1 M DEA, 30 min; hits give high values; 0 = EDTA background, 1 = DMSO-only activity. activation factor at 20 µM. 200,000 tested, under 10 active. AID 1136;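 active = activation factor at least 2 at 20 µM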
Target sequence (P05186 whole entry, looked up): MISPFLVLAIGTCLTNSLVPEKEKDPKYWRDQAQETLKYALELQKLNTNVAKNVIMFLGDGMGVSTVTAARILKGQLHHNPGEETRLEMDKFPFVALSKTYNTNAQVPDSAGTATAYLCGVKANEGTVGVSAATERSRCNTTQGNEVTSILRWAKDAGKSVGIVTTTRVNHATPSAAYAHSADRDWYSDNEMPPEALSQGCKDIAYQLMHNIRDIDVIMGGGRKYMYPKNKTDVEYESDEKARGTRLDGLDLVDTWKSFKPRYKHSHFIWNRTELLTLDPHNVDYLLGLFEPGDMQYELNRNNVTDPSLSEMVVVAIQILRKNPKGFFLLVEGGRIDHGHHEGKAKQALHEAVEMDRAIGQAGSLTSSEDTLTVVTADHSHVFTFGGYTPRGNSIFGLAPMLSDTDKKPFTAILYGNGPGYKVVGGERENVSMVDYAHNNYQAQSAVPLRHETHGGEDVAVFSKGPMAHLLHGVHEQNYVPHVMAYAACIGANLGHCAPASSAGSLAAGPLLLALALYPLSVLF
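system = human TNAP | amount = enzyme diluted 1/800 final | reagent = 100 µM CDP-star substrate | signal = luminescent substrate turnover signal | dosing = one dose, 20 µM | benchmarks = EDTA negative control, DMSO positive control | measure = activation factor | timing = 30 min reaction, room temperature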
TNAP inh hiacc – blocks human TNAP under high phosphate acceptor concentration; P05186; purified TNAP, CDP-star luminescence, 1 M DEA; inhibition, % at 20 µM; 200,000 tested, 0.03% active;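 active = over 50% inhibition of tissue-nonspecific alkaline phosphatase at 20 µM in the single-dose screen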
bCat KO growth – beta-catenin-lacking colon tumor cell growth suppression. viability, % at 10 µM. HCT116 beta-catenin knockout viability, CellTiter-Glo, 60 h; hits give low values. 140,000 tested, 1.5% active. AID 818;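 active = viability at or under a set limit, the compound median less 4 SD, cut at about 6% in these data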
HCT116 PTEN-null – suppresses growth of cells with PTEN deletion. HCT116 PTEN-null viability, CellTiter-Glo, 60 h; hits give low values. AID 827. 140,000 tested, 1.2% active. viability, % at 10 µM;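 active = viability at or below a set limit, 4 SD under the median of all tested compounds, cut at about 3.7% in these data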;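 note: PTEN knockout HCT116 line with beta catenin targeted HCT116 as companion control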
TNAP inh no acc – blocks human TNAP activity with no phosphate acceptor present; P05186; purified TNAP, CDP-star luminescence, 30 min; inhibition, % at 20 µM; 200,000 tested, 0.26% active;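 active = tissue-nonspecific alkaline phosphatase inhibition above about 50% at 20 µM in the single-dose screen, limit read from the data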
Hits are given with their value; . = inactive; / = not tested or not shown. This is a sample that favours compounds with a hit; in the whole collection about 9.6% have one here.

SMILES | Lmaj promast | TNAP act hiacc | TNAP inh hiacc | bCat KO growth | HCT116 PTEN-null | TNAP inh no acc
O=C(CN1CCN(Cc2ccccc2)CC1)N1CCCCCC1 | . | . | . | / | / | .
CC(C)N1CCC(N2CCN(Cc3cnc(-c4ccccc4)s3)CC2CCO)CC1 (stereo unspecified) | . | . | . | / | / | .
N#Cc1c(C(F)(F)F)cc(-c2cccc(Cl)c2)[nH]c1=O | . | . | . | . | . | .
Cc1cccc(N2CCN(C(=O)C3CCN(S(=O)(=O)c4cccc5cccnc45)CC3)CC2C)c1 (stereo unspecified) | . | . | . | . | . | .
CCC(=O)NC1(Cc2ccc(O)cc2)CCCCC1 | . | . | . | / | / | .
COc1ccc(/C=C2\SC(=S)N(NC(=O)c3ccncc3)C2=O)cc1OC | . | . | . | / | / | .
COc1ccc(-n2cc(CNC3CCC(O)CC3)c(-c3cccc(F)c3)n2)cc1 (stereo unspecified) | 84.5 | . | . | / | / | .
O=C(N/N=C/C(Br)=C\c1ccccc1)c1ccc2nc[nH]c2c1 | . | . | . | 2.2 | 3.3 | .
N#CC1=C(N)NC(SCC(=O)Nc2ccccc2)=C(C#N)C12CCCCC2 | 77 | . | . | . | . | .
COc1ccccc1NC(=O)C1=C(C)Nc2ncnn2C1c1ccccc1C (stereo unspecified) | . | . | . | . | . | .
Cc1ccc(NC(=O)c2cccc(OCc3c(C)noc3C)c2)cc1 | 83 | . | . | . | . | .
COc1cc(C(c2c(C)[nH][nH]c2=O)c2c(C)[nH][nH]c2=O)ccc1OS(=O)(=O)c1ccccc1 | . | . | 72 | . | . | .
CC(NC(=S)Nc1ccc([N+](=O)[O-])cc1)c1ccncc1 (stereo unspecified) | . | . | . | / | / | .
O=C(c1ccccc1Sc1cccc2ccccc12)N1CCOCC1 | . | . | . | . | . | .
Cc1ccc(/C=[N+](\[O-])c2ccc(N(C)C)cc2)c2nsnc12 | . | . | . | / | / | .
COc1cccc(CC2(CO)CCN(CC3=CC[C@H]4C[C@@H]3C4(C)C)CC2)c1 | 88.4 | . | . | / | / | .
O=C(O)c1ccc(N2CCCCS2(=O)=O)cc1 | . | . | . | / | / | .
Cc1ccc2nc(NC(=O)CCNS(=O)(=O)c3ccc(Br)s3)sc2c1 | 97.9 | . | . | . | . | .
COc1ccc(N(C(=O)c2ccc(Cl)cc2)C2=CC3CCC(C2)N3C)cc1 (stereo unspecified) | 79 | . | . | . | . | .
CCc1ccc(N2C(=O)Nc3ccccc3C2(O)C(=O)N2CCN(c3ccccn3)CC2)cc1 (stereo unspecified) | 69 | . | . | / | / | .
Cc1csc(NC(=O)c2cc3c(C)nn(Cc4ccccc4Cl)c3s2)n1 | 96 | . | . | . | . | .
COC(=O)/C(=N/Nc1ccccc1C)Sc1nnc(C(O)c2ccccc2)n1-c1ccccc1 (stereo unspecified) | . | . | . | . | . | .
O=C(NCCCn1ccnc1)c1cc(-c2ccc(Br)cc2)on1 | 96 | . | . | / | / | .
CCc1noc(C)c1C(=O)Nc1nnc(C2CCCCC2)s1 | . | . | . | / | / | .
Cc1ccc2cc3c(NC(=O)c4ccco4)nn(CC(C)C)c3nc2c1 | . | . | . | . | . | .
SMILES | Lmaj promast | TNAP act hiacc | TNAP inh hiacc | bCat KO growth | HCT116 PTEN-null | TNAP inh no acc
CC1CCN(S(=O)(=O)c2ccc(NC(=O)Cc3cccs3)cc2)CC1 | 89 | . | . | . | . | .
CN(c1ccccc1)S(=O)(=O)c1cccc(NC(=O)CSc2nncs2)c1 | 72 | . | . | . | . | .
CCNc1nc(NCC)n2c(SC(C(=O)Nc3cc(C)ccc3OC)c3ccccc3)nnc2n1 (stereo unspecified) | 89 | . | . | . | . | .
O=C(/C=C/c1ccc(S(=O)(=O)N2CCOCC2)cc1)NCc1ccccc1 | . | . | . | . | . | .
CCN(CC)C(=O)C(=O)N/N=C/c1ccc(C(=O)O)cc1 | . | . | . | . | . | .
CCCCn1c(SCC(=O)Nc2nnc(CC)s2)nc2ccccc2c1=O | . | . | . | . | . | .
CCOC(=O)c1nn(-c2ccc(Cl)cc2)c2nnc(Cc3ccccc3)c(=O)n12 | . | . | . | . | . | .
O=C(CCl)Nc1ccc(N=Nc2ccccc2)cc1 | 100 | . | . | . | . | .
OCCN1CCN(C(=S)c2ccc(Cl)c(Cl)c2)CC1 | 85 | . | . | . | . | .
O=C(NC(Cc1c[nH]c2ccccc12)C(=O)N/N=C/c1ccc(Cl)cc1)c1cccs1 (stereo unspecified) | . | . | . | / | / | .
COc1ccc(NC(=O)CCN2C(=O)C3C4CCC(C4)C3C2=O)cc1 (stereo unspecified) | 56.8 | . | . | . | . | .
O=C(/C=C/c1ccccc1)c1cc(Br)ccc(=O)c1O | 77 | . | . | . | . | .
CCCCCCCC(=O)NC(Nc1ccc(S(N)(=O)=O)cc1)C(Cl)(Cl)Cl (stereo unspecified) | . | . | . | . | . | .
CCOC(=O)C1=NN(c2ccc(OC)cc2)C(c2ccccc2)CC1=O (stereo unspecified) | 61 | . | . | . | . | .
Cc1ccccc1COC(=O)c1nn(-c2ccccc2)nc1N | . | . | . | / | / | .
CCOC(=O)C1=C(c2ccccc2)Nc2ncnn2C1c1cccc(OC)c1OC (stereo unspecified) | 100 | . | . | . | . | .
O=C(CCn1nnc2ccccc21)NNC(=O)C1CCCCC1 | . | . | . | / | / | .
O=C(c1ccc(COc2ccccc2Br)cc1)N1CCCCC1 | 69.8 | . | . | . | . | .
Cc1ccc2nc(NC3=NCN(C4CCCCC4)CN3)nc(C)c2c1 | / | . | . | / | / | .
O=C(CSc1nnc(Nc2ccccc2F)s1)Nc1cccc(S(=O)(=O)N2CCCCC2)c1 | . | . | . | . | . | .
COc1ccc(Cl)cc1C(=O)Nc1ccc2c(c1)OCO2 | . | . | . | . | . | .
COc1cc(OC)c(CNC2CCCCCC2)cc1Br | . | . | . | / | / | .
Cc1ccc(SCCNC(=O)c2ccc(C)c(S(=O)(=O)Nc3ccccc3C)c2)cc1 | 99 | . | . | . | . | .
CCCCn1c(/C=N/Nc2nc3ccccc3[nH]2)nc2ccccc21 | 100.3 | . | . | . | . | .
COc1ccc(OCC#CCNC(C)(C)C)cc1 | 92 | . | . | . | . | .
SMILES | Lmaj promast | TNAP act hiacc | TNAP inh hiacc | bCat KO growth | HCT116 PTEN-null | TNAP inh no acc
COc1ccc(CCNC(=O)CCNS(=O)(=O)c2cccc(Cl)c2)cc1OC | . | . | . | / | / | .
COCCN(C(=S)Nc1cccc(C)c1)C(C)c1cccs1 (stereo unspecified) | . | . | . | . | . | .
C=CCNC(=O)COc1ccccc1C#N | . | . | . | / | / | .
CNC(=O)c1cc(C(=O)c2c(Cl)cccc2Cl)c[nH]1 | . | . | . | / | / | .
Oc1ccccc1C(=S)N1CCN(c2cccc(Cl)c2)CC1 | . | . | . | / | / | .
COc1ccc(NC(=O)c2c(NC(=O)CNCC(C)C)sc3c2CCC3)c(OC)c1 | . | . | . | / | / | .
